Measurements: ChEMBL document CHEMBL1124774, “Synthesis and biological activity of some derivatives of rifamycin P” (1990)
≈ marks a conversion by molar mass, not a printed value.

Columns and labels:
Klebsiella pneumoniae = test: In vitro antibacterial activity of compound against Klebsiella pneumoniae ISM; format: functional
[1] = tested on: Mycobacterium scrofulaceum; test: In vitro activity of compound against slowly growing Mycobacterium scrofulaceum 1292; format: functional
How it was run: (§1)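 Medium was Middlebrook 7H10 agar with 2% glycerol and 10% OADC. Organisms from Loevenstein-Jensen slants were grown in 7H9 broth with 0.5% Tween and 10% OADC, adjusted to McFarland no. 1, and spotted with a multipoint inoculator. Sealed plates were incubated at 22, 30 or 37 °C for 4-20 days depending on strain.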

[2] = tested on: Mycobacterium scrofulaceum; test: In vitro activity of compound against slowly growing Mycobacterium scrofulaceum 1293; format: functional; how it was run: as §1
[3] = tested on: Mycobacterium scrofulaceum; test: In vitro activity of compound against slowly growing Mycobacterium scrofulaceum 1297; format: functional; how it was run: as §1
[4] = tested on: Mycobacterium scrofulaceum; test: In vitro activity of compound against slowly growing Mycobacterium scrofulaceum 1301; format: functional; how it was run: as §1
Mycobacterium xenopi [5] = test: In vitro activity compound against slowly growing Mycobacterium xenopi 1446; format: functional; how it was run: as §1
Mycobacterium xenopi [6] = test: In vitro activity of compound against slowly growing Mycobacterium xenopi 554; format: functional; how it was run: as §1
Mycobacterium xenopi [7] = test: In vitro activity of compound against slowl growingy Mycobacterium xenopi 555; format: functional; how it was run: as §1
Mycolicibacterium phlei [8] = test: In vitro activity of compound against rapidly growing Mycobacterium phlei 141; format: functional; how it was run: as §1
Mycolicibacterium phlei [9] = test: In vitro activity of compound against rapidly growing Mycobacterium phlei 1283; format: functional; how it was run: as §1
Mycolicibacterium phlei [10] = test: In vitro activity of compound against rapidly growing Mycobacterium phlei 1289; format: functional; how it was run: as §1
Mycobacterium kansasii [11] = test: In vitro activity compound against slowly growing Mycobacterium kansasii 1298; format: functional; how it was run: as §1
Mycobacterium kansasii [12] = test: In vitro activity of compound against slowly growing Mycobacterium kansasii 1299; format: functional; how it was run: as §1
Mycobacterium marinum [13] = test: In vitro activity of compound against slowly growing Mycobacterium marinum 1388; format: functional; how it was run: as §1
Mycobacterium marinum [14] = test: In vitro activity of compound against slowly growing Mycobacterium marinum 1390; format: functional; how it was run: as §1
Mycobacterium marinum [15] = test: In vitro activity of compound against slowly growing Mycobacterium marinum 1391; format: functional; how it was run: as §1
[16] = tested on: Mycolicibacterium fortuitum; test: In vitro activity of compound against rapidly growing Mycobacterium fortuitum 114; format: functional; how it was run: as §1
[17] = tested on: Mycolicibacterium fortuitum; test: In vitro activity of compound against rapidly growing Mycobacterium fortuitum 1285; format: functional; how it was run: as §1
[18] = tested on: Mycolicibacterium fortuitum; test: In vitro activity of compound against rapidly growing Mycobacterium fortuitum 1287; format: functional; how it was run: as §1
[19] = tested on: Mycolicibacterium fortuitum; test: In vitro activity compound against rapidly growing Mycobacterium fortuitum 1302; format: functional; how it was run: as §1
[20] = tested on: Mycolicibacterium fortuitum; test: In vitro activity of compound against rapidly growing Mycobacterium fortuitum 140; format: functional; how it was run: as §1
[21] = tested on: Mycolicibacterium fortuitum; test: In vitro activity compound against rapidly growing Mycobacterium fortuitum 1440; format: functional; how it was run: as §1
[22] = tested on: Mycolicibacterium fortuitum; test: In vitro activity of compound against rapidly growing Mycobacterium fortuitum 646; format: functional; how it was run: as §1
Mycobacterium gordonae [23] = test: In vitro activity of compound against slowly growing Mycobacterium gordonae 1294; format: functional; how it was run: as §1
Mycobacterium gordonae [24] = test: In vitro activity of compound against slowly growing Mycobacterium gordonae 1441; format: functional; how it was run: as §1
Mycobacterium kansasii [25] = test: In vitro activity compound against slowly growing Mycobacterium kansasii 1291; format: functional; how it was run: as §1
[26] = tested on: Mycolicibacterium flavescens; test: In vitro activity of compound against rapidly growing Mycobacterium flavescens 1284; format: functional; how it was run: as §1
[27] = tested on: Mycolicibacterium flavescens; test: In vitro activity of compound against rapidly growing Mycobacterium flavescens 1286; format: functional; how it was run: as §1
Mycobacterium marinum [28] = test: In vitro activity of compound against slowly growing Mycobacterium marinum 1392 h; format: functional; how it was run: as §1
Mycobacterium marinum [29] = test: In vitro activity of compound against slowly growing Mycobacterium marinum 1393; format: functional; how it was run: as §1
Mycobacterium marinum [30] = test: In vitro activity of compound against slowly growing Mycobacterium marinum 1394; format: functional; how it was run: as §1
Mycobacterium marinum [31] = test: In vitro activity of compound against slowly growing Mycobacterium marinum 1447; format: functional; how it was run: as §1
[32] = tested on: Mycobacterium tuberculosis; test: In vitro antibacterial activity of compound against Mycobacterium tuberculosis H37Rv ATCC 9660; format: functional
Mycobacterium avium = test: 50% inhibition of the 20 Mycobacterium (MAC) avium complex clinical isolates; format: functional
How it was run: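 Agar-dilution MICs, 2-fold dilutions over 128-0.0001 μg/mL, on Middlebrook 7H10 agar with 2% glycerol and 10% OADC. Organisms from Loevenstein-Jensen slants were grown in 7H9 broth with 0.5% Tween and 10% OADC, adjusted to McFarland no. 1, and spotted with a multipoint inoculator. Plates were sealed and incubated at 22, 30 or 37 °C for 4-20 days depending on strain.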

Neisseria gonorrhoeae = test: In vitro antibacterial activity of compound against Neisseria gonorrhoeae ISM 68/126; format: functional
Pseudomonas aeruginosa = test: In vitro antibacterial activity of compound against Pseudomonas aeruginosa ATCC 10145; format: functional
How it was run: (§2)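 Twofold microdilution MIC in Iso-Sensitest broth over 128-0.0001 µg/mL. Inoculum was 10^4 cfu/mL, with incubation at 37 °C for 18-24 h.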

Staphylococcus aureus [33] = test: Activity in the murine model (OS route) of Staphylococcus aureus tour septicemia; format: functional
How it was run: (§3)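 Male and female CD1 mice (18-22 g) were infected ip with S. aureus Tour. The challenge was set so untreated mice died within 48 h. Groups were five mice, dosed once daily for 3 days starting immediately after infection. ED50 was calculated on day 10 from the percentage surviving at each dose.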

Staphylococcus aureus [34] = test: Activity in the murine model (subcutaneous route) of Staphylococcus aureus tour septicemia; format: functional; conditions: sc; how it was run: as §3
[35] = tested on: Staphylococcus epidermidis; test: In vitro antibacterial activity of compound against Staphylococcus epidermidis ATCC 12228; format: functional; how it was run: as §2
Streptococcus pyogenes = test: In vitro antibacterial activity of compound against Streptococcus pyogenes C 203 SKF 13400; format: functional
How it was run: (§4)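 Streptococcal MICs were run by twofold microdilution in Todd-Hewitt broth over 128-0.0001 µg/mL. Inoculum was 10^4 cfu/mL, with incubation at 37 °C for 18-24 h.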

Staphylococcus aureus [36] = test: In vitro antibacterial activity of compound against Staphylococcus aureus Tour L 165; format: functional; how it was run: as §2
Streptococcus pneumoniae = test: In vitro antibacterial activity of compound against Streptococcus pneumoniae UC 41; format: functional; how it was run: as §4
Enterococcus faecalis = test: In vitro antibacterial activity of compound against Streptococcus faecalis ATCC 7080.; format: functional; how it was run: as §2
[37] = tested on: Mycolicibacterium fortuitum; test: In vitro activity of compound against rapidly growing Mycobacterium fortuitum 645; format: functional; how it was run: as §1
Haemophilus influenzae = test: In vitro antibacterial activity of compound against Haemophilus influenzae ATCC 19418; format: functional
Mycobacterium xenopi [38] = test: In vitro activity of compound against slowly growing Mycobacterium xenopi 556; format: functional; how it was run: as §1
Mycobacteroides chelonae = test: In vitro activity of compound against rapidly growing Mycobacterium chelonae 1443

SMILES: COC1/C=C/OC2(C)Oc3c(C)c(O)c4c(O)c(c(C=NN5CCN(C6CCCC6)CC5)c(O)c4c3C2=O)NC(=O)/C(C)=C\C=C\C(C)C(O)C(C)C(O)C(C)C(OC(C)=O)C1C (configuration not stated)
- MIC (Klebsiella pneumoniae): 32 µg/mL (≈ 36.5 µM)
- MIC [1]: 0.016 µg/mL (≈ 0.0182 µM)
- MIC [2]: 0.032 µg/mL (≈ 0.0365 µM)
- MIC [3]: 0.063 µg/mL (≈ 0.0718 µM)
- MIC [4]: 4 µg/mL (≈ 4.56 µM)
- MIC (Mycobacterium xenopi [5]): 0.25 µg/mL (≈ 0.285 µM)
- MIC (Mycobacterium xenopi [6]): 0.25 µg/mL (≈ 0.285 µM)
- MIC (Mycobacterium xenopi [7]): 0.25 µg/mL (≈ 0.285 µM)
- MIC (Mycolicibacterium phlei [8]): 0.016 µg/mL (≈ 0.0182 µM)
- MIC (Mycolicibacterium phlei [9]): 0.063 µg/mL (≈ 0.0718 µM)
- MIC (Mycolicibacterium phlei [10]): 2 µg/mL (≈ 2.28 µM)
- MIC (Mycobacterium kansasii [11]): 0.063 µg/mL (≈ 0.0718 µM)
- MIC (Mycobacterium kansasii [12]): 2 µg/mL (≈ 2.28 µM)
- MIC (Mycobacterium marinum [13]): 0.125 µg/mL (≈ 0.143 µM)
- MIC (Mycobacterium marinum [14]): 0.5 µg/mL (≈ 0.57 µM)
- MIC (Mycobacterium marinum [15]): 0.125 µg/mL (≈ 0.143 µM)
- MIC [16]: 32 µg/mL (≈ 36.5 µM)
- MIC [17]: 4 µg/mL (≈ 4.56 µM)
- MIC [18]: 1 µg/mL (≈ 1.14 µM)
- MIC [19]: 0.5 µg/mL (≈ 0.57 µM)
- MIC [20]: 32 µg/mL (≈ 36.5 µM)
- MIC [21]: 32 µg/mL (≈ 36.5 µM)
- MIC [22]: 32 µg/mL (≈ 36.5 µM)
- MIC (Mycobacterium gordonae [23]): 0.5 µg/mL (≈ 0.57 µM)
- MIC (Mycobacterium gordonae [24]): 1 µg/mL (≈ 1.14 µM)
- MIC (Mycobacterium kansasii [25]): 4 µg/mL (≈ 4.56 µM)
- MIC [26]: 32 µg/mL (≈ 36.5 µM)
- MIC [27]: 0.125 µg/mL (≈ 0.143 µM)
- MIC (Mycobacterium marinum [28]): 0.125 µg/mL (≈ 0.143 µM)
- MIC (Mycobacterium marinum [29]): 0.125 µg/mL (≈ 0.143 µM)
- MIC (Mycobacterium marinum [30]): 0.125 µg/mL (≈ 0.143 µM)
- MIC (Mycobacterium marinum [31]): 0.125 µg/mL (≈ 0.143 µM)
- MIC [32]: 0.063 µg/mL (≈ 0.0718 µM)
- MIC50 (Mycobacterium avium): 1 µg/mL (≈ 1.14 µM)
- MIC (Neisseria gonorrhoeae): 0.5 µg/mL (≈ 0.57 µM)
- MIC (Pseudomonas aeruginosa): 8 µg/mL (≈ 9.12 µM)
- ED50 (Staphylococcus aureus [33]): 0.22 mg/kg
- ED50 (Staphylococcus aureus [34]): 0.18 mg/kg
- MIC [35]: 0.063 µg/mL (≈ 0.0718 µM)
- MIC (Streptococcus pyogenes): 0.063 µg/mL (≈ 0.0718 µM)
- MIC (Staphylococcus aureus [36]): 0.063 µg/mL (≈ 0.0718 µM)
- MIC (Streptococcus pneumoniae): 0.063 µg/mL (≈ 0.0718 µM)
- MIC (Enterococcus faecalis): 2 µg/mL (≈ 2.28 µM)
- MIC [37]: 2 µg/mL (≈ 2.28 µM)
- MIC (Haemophilus influenzae): 0.5 µg/mL (≈ 0.57 µM)
- MIC (Mycobacterium xenopi [38]): 0.5 µg/mL (≈ 0.57 µM)
- MIC (Mycobacteroides chelonae): > 128 µg/mL
